Wnt act – activators of Wnt/beta-catenin signaling; activation, % at 9.35 µM; Wnt/beta-catenin reporter cell assay, activator, plate reader; 300,000 compounds, 1.2% hits; in the data active = activation above about 30%, passing the limit was not always enough; inconclusive = no clear call, values can overlap the other calls
Vif imaging – inhibitors of HIV Vif | HEK293T cells, Vif self-association by quenched fluorescence, imaging, 24 h | inhibition, % at 7.49 µM | 340,000 compounds, 0.35% hits | AID 602346; in the data active = inhibition above about 50%, passing the limit was not always enough; inconclusive = no clear call, values can overlap the other calls; inactive = below about 31%
esBAF inh – blocks esBAF chromatin remodeling in mouse ES cells. Bmi1-luciferase knock-in reporter, 24 h; 100% = twice the neutral-well signal. reporter increase, % at 12.5 µM. 350,000 compounds, 2% hits; in the data active = activation above about 40%; inconclusive = no clear call, values can overlap the other calls;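 note: a rise in the Bmi1 reporter signal indicates esBAF inhibition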
MITF act – activators of MITF-driven TRPM1 promoter activity in SK-MEL-5 cells | SK-MEL-5 TRPM1-promoter luciferase, 24 h; % of positive control, neutral wells = 0 | activation, % at 12.5 µM | 300,000 compounds, 0.75% hits | AID 588334;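 active = mean activation of at least 80% with every replicate also reaching 80%; inconclusive = mean reaches 80% but some replicate falls short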
Xi reactivation – X-chromosome reactivation activator; XiGFP mouse fibroblasts, % GFP-positive cells imaging, 3 d; cells co-treated with 5-aza-dC sensitizer; scaled so ellipticine positive control = 100%; activation, % at 7.58 µM; 360,000 compounds, 0.055% hits;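 active = mean normalized replicate activation at least 10% and every replicate at or above 10%; inconclusive = only one of the two criteria met; inactive = mean below 10% and not all replicates reach 10%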
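System: XiGFP fibroblasts, SV40-immortalized. Medium: DMEM plus 5-aza-dC sensitizer. Doses: single point. Timing: 3 d treatment, 15 min room-temperature fixation. Control set: ellipticine 6 µM.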
Of the large screens only hits and unclear results are named; the others gave an inactive call. Sampled rows, rich in hits. Any-hit rate of the full collection: about 2.6%.

O=C(Nc1cccc(O)c1)c1cccc(S(=O)(=O)N2CCCCCC2)c1	esBAF inh 53.4
O=C(Nc1cccc(Cl)c1)c1csc(COCCO)n1	esBAF inh 47 (no result: Vif imaging, MITF act)
CC1(C)CC(NC(=O)C2CCC(=O)N(Cc3ccccc3F)C2)CC(C)(C)C1 (centres undefined)	esBAF inh 47
COc1ccccc1C1CCN(C(=O)c2ccccc2)CC1	none
COc1ccccc1C(=O)Nc1ccc2nc(SCC(=O)N(C)C)sc2c1	none (no result: esBAF inh)
CC(=O)Nc1ccc(/C=C/c2nc3ccccc3o2)cc1	Wnt act 52
Cc1ccc(/C=C2\OC(=O)c3ccccc32)cc1	esBAF inh 73.4 (no result: Xi reactivation)
O=C(Nc1ccccc1)C1=C[C@H](c2ccc3c(c2)OCO3)C[C@H](OCCCCO)O1	esBAF inh 48
CC(=O)c1cccc(OCc2cc(C(=O)N3CCSCC3)no2)c1	Wnt act inconclusive (no result: esBAF inh)
c1ccc(CCc2nc3ccccc3[nH]2)cc1	Wnt act 41.9
C[C@H](CO)N1C[C@H](C)[C@H](CN(C)C(=O)Nc2ccc3c(c2)OCO3)Oc2cc(C3=CCCC3)ccc2S1(=O)=O	none (no result: Wnt act, Vif imaging, MITF act)
CCOc1ccc(C(=O)Nc2ccc3c(c2)OCCO3)cc1OC	esBAF inh 67.0 (no result: Xi reactivation)
Cc1ccccc1S(=O)(=O)N[C@@H]1CC[C@H](CCNS(=O)(=O)c2cccc(F)c2)O[C@H]1CO	none (no result: Wnt act, Vif imaging, MITF act)
S=C(N/N=C/c1ccc(Br)cc1)N1CCCCC1	esBAF inh 49.6 (no result: MITF act)
Clc1cc2c(c(Cn3cnc4ccccc43)c1)OCOC2	none (no result: esBAF inh, Xi reactivation)
CS/C(N)=N/N=C/c1cc(C)ccc1O	Wnt act 88.1, MITF act inconclusive (no result: esBAF inh)
COCc1nn2c(N)c(-c3ccccc3)cnc2c1-c1ccccc1	esBAF inh 50.2, MITF act 107.8
CC=Cc1ccc2n(c1=O)C[C@H]1[C@H](CO)[C@@H](C(=O)NCC(F)(F)F)[C@@H]2N1C(=O)C1CCCC1 (mixture of isomers)	none (no result: Wnt act, Vif imaging, esBAF inh, MITF act)
O=C(Nc1cccc(O)c1)c1cc(-c2cccs2)on1	esBAF inh 81.4, MITF act 88.0
O=C1S/C(=C\c2ccc(N3CCOCC3)o2)C(=O)N1c1ccccc1	none
CCCN1CCC(=O)N([C@H](CSc2ccc(Br)cc2)c2ccccc2)CC1	esBAF inh 51, MITF act 89
Cc1ccc(C(=O)Nc2nc3ccc(S(C)(=O)=O)cc3s2)s1	none (no result: Wnt act, Xi reactivation)
Cn1c(CNc2ccccc2O)nc2ccccc21	esBAF inh 48
O=C(Nc1ccc(-c2nc3ccccc3o2)cc1)c1cccnc1	Wnt act 42, esBAF inh 50 (no result: Vif imaging, Xi reactivation)
Cc1c(C(=O)Nc2cnccn2)oc2ccccc12	esBAF inh 61 (no result: Xi reactivation)
CO[C@H]1CN(C)C(=O)c2ccc(NC(=O)NC(C)C)cc2OC[C@H](C)N(Cc2ccc(-c3ccccn3)cc2)C[C@H]1C	none (no result: Wnt act, Vif imaging, MITF act)
O=C(Nc1ccc2c(c1)oc1ccccc12)c1cccnc1	esBAF inh 68, MITF act 106 (no result: Wnt act, Xi reactivation)
C[C@H](CO)N1C[C@H](C)[C@H](CN(C)C(=O)Oc2ccccc2)OCc2cn(nn2)CCCC1=O	none (no result: Wnt act, Vif imaging, MITF act)
CCCC(=O)Nc1cccc(NC(=O)c2ccc3c(c2)OCCO3)c1	esBAF inh 43.4 (no result: Xi reactivation)
CC(C)NC(=O)Nc1cccc2c1O[C@H](CN(C)Cc1ccc3c(c1)OCO3)[C@H](C)CN([C@@H](C)CO)C2=O	none (no result: Wnt act, Vif imaging, esBAF inh, MITF act)
COc1ccc(OCCCC(=O)Nc2ncn[nH]2)cc1	Vif imaging 51.0 (no result: esBAF inh)
CCN1CCc2c(sc(NC(=O)c3ccc4ccccc4c3)c2C(N)=O)C1	Xi reactivation 38.1
Cn1cc(Br)c(C(=O)Nc2sc3c(c2C(N)=O)CCCC3)n1	esBAF inh 67, MITF act 85
CC=Cc1ccc2n(c1=O)C[C@@H]1[C@@H](CO)[C@H](C(=O)NCCC)[C@H]2N1Cc1nccs1 (mixture of isomers)	none (no result: Wnt act, Vif imaging, MITF act)
O=C(Nc1ccc([N+](=O)[O-])cc1)c1cccc([N+](=O)[O-])c1	Wnt act 40 (no result: MITF act)
COc1ccc(-c2cc(C(=O)Nc3cnn(Cc4ccccc4C)c3)no2)cc1OC	Vif imaging 86 (no result: Xi reactivation)
COc1cccc(S(=O)(=O)N2CC[C@@H]3[C@H](CO)Nc4ccc(Br)cc4[C@@H]32)c1	none (no result: Wnt act, Vif imaging, MITF act)
Cc1ccc(Cl)c(OCC(=O)Nc2cccnc2)c1	MITF act 101.5 (no result: Vif imaging)
COc1ccc(-c2coc3cc(OC)cc(O)c3c2=O)cc1	MITF act 96 (no result: Wnt act, esBAF inh, Xi reactivation)
COc1ccc(C(=O)c2ccsc2N)cc1	none (no result: esBAF inh)
CCOC(=O)N1CCN(C(=O)c2ccc3nc(N4CCC(C)CC4)sc3c2)CC1	esBAF inh 58 (no result: Wnt act, Vif imaging, Xi reactivation)
CCCOc1ccc(-c2csc3nc[nH]c(=O)c23)cc1	Wnt act 38, esBAF inh inconclusive
N#CC(C#N)=C1C=CC=CN1/C(=C\c1ccco1)C(=O)c1ccc(-c2ccccc2)cc1	Xi reactivation 15 (no result: esBAF inh)
CO[C@H]1CN(C)C(=O)c2cc(NC(=O)c3ccccc3F)ccc2OC[C@@H](C)N(CC2CCOCC2)C[C@@H]1C	none (no result: Wnt act, Vif imaging, MITF act)
COc1cccc(S(=O)(=O)Nc2ccc3c(c2)C(=O)N(C)[C@H]2CC[C@H](CC(=O)O)O[C@H]2CO3)c1	none (no result: Wnt act, Vif imaging, MITF act)
Cc1cccc(-c2nnc(-c3cccc4ccccc34)o2)c1	Wnt act 51
C[C@@H]1CCCCO[C@@H](CN(C)Cc2ccc(C(=O)Nc3ccccc3N)cc2)[C@@H](C)CN([C@H](C)CO)C(=O)c2cc(NC(=O)Nc3ccc(C(F)(F)F)cc3)ccc2O1	none (no result: Wnt act, Vif imaging, esBAF inh, MITF act)
Nc1nc(Nc2ccc(Cl)cc2Cl)nc(C(F)(F)F)n1	esBAF inh 64 (no result: Wnt act, Xi reactivation)
CC(C)Oc1cc(O)c2c(=O)c(-c3ccc(O)cc3)coc2c1	none
Cc1c(C(=O)NCc2cccs2)oc2ccc(Br)cc12	esBAF inh 51 (no result: Wnt act, MITF act, Xi reactivation)
COc1ccccc1C(=O)Nc1ccc2c(c1)C(=O)N(C)C[C@H](OC)[C@@H](C)CN[C@@H](C)CO2	none (no result: Wnt act, Vif imaging, MITF act)
CCCNC(=O)C1CCN(S(=O)(=O)c2c(C)noc2/C=C\c2ccc(OC)cc2)CC1	none (no result: MITF act)
O=C(Nc1ccc(SC(F)F)cc1)c1ccccc1F	none (no result: esBAF inh)
C[C@H](CO)N1C[C@H](C)[C@@H](CN(C)Cc2ccc(C(=O)O)cc2)OCCCC[C@H](C)Oc2ccc(NS(=O)(=O)c3ccc(F)cc3)cc2C1=O	none (no result: Wnt act, Vif imaging, MITF act)
CCCn1nnc(NC(=O)c2cccc(OCC)c2)n1	none (no result: Xi reactivation)
Cc1ccc(C(=O)Nc2ccc3c(c2)nc2n3CCSC2)cc1	Wnt act 33 (no result: MITF act, Xi reactivation)
CC(C)c1cn(CC[C@H]2CC[C@@H](NC(=O)C3CCCCC3)[C@@H](CO)O2)nn1	none (no result: Wnt act, Vif imaging, MITF act)
O=C([C@H]1[C@H](CO)[C@H]2Cn3c(cccc3=O)[C@@H]1N2S(=O)(=O)c1ccccc1F)N1CCOCC1	none (no result: Wnt act, Vif imaging, MITF act)
O=C(Cc1cccnc1)N1CC(=O)N2[C@H](C1)[C@@H](c1ccc(-c3cccc(F)c3)cc1)[C@@H]2CO	none (no result: Wnt act, Vif imaging, esBAF inh, MITF act)
COC(=O)c1ccc2nc(C)cc(Nc3ccc(N(C)C)cc3)c2c1	none
O=C(Nc1ccc(/C=C/c2nc3ccccc3o2)cc1)c1c(F)cccc1F	none (no result: Xi reactivation)
CCCNC(=O)Nc1ccc2c(c1)C(=O)N(C)[C@H]1CC[C@H](CC(=O)NCCCN(C)C)O[C@H]1CO2	none (no result: Wnt act, Vif imaging, MITF act)
C[C@H]1CN([C@@H](C)CO)C(=O)Cc2cc(NS(=O)(=O)c3ccc(F)cc3)ccc2O[C@H]1CN(C)S(=O)(=O)c1ccc(F)cc1	none (no result: Wnt act, Vif imaging, MITF act)

Screening results deposited in PubChem BioAssay by Broad Institute.
